Calls of active or inactive are those of the source. The rule behind the calls is not given here. Peptide text beside a SMILES is read from it.
Legend:
[1] = biological target: T1, Threonine aspartase 1 (Homo sapiens) (UniProt Q9H6P5); test: Inhibition of recombinant Taspase 1 assessed as loss of processing and accumulation of full length p45 fragment by radiographic in vitro cleavage assay added 30 mins before translated p45MLL
T1 sequence (whole entry): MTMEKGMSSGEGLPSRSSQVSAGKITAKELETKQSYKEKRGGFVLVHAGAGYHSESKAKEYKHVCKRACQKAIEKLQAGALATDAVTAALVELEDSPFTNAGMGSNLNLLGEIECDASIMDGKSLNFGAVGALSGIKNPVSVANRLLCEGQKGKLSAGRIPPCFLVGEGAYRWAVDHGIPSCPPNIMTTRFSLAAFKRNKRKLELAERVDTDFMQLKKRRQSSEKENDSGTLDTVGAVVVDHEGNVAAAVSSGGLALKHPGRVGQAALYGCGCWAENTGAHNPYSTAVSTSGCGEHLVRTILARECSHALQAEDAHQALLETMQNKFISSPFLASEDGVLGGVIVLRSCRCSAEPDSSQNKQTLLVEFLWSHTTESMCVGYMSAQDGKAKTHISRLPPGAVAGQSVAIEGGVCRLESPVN
Procedure, shortened: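 Substrate was a p45MLL fragment (residues 2,500–2,800) with the CS1 site mutated to block cleavage there. It was made by in vitro translation as 35S-labelled protein, exposed to Taspase1, and cleavage was followed by radiography.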

[2] = biological target: T2, Threonine aspartase 1 (Homo sapiens, UniProt Q9H6P5); test: Inhibition of recombinant Taspase 1 assessed as accumulation of emitted fluorescence by FRET assay
T2 sequence (Q9H6P5 whole entry): T1 sequence (whole entry)

[3] = biological target: T1, Threonine aspartase 1 (Homo sapiens); test: Inhibition of recombinant Taspase 1 assessed as accumulation of emitted fluorescence at 100 uM by FRET assay

## CC[C@H](C)[C@H](NC(C)=O)C(=O)N[C@@H](CO)C(=O)N[C@@H](CCC(N)=O)C(=O)N[C@@H](CC(C)C)C(=O)N[C@@H](CC(=O)C1(C)CO1)C(=O)O (some centres undefined) (HELM PEPTIDE1{[ac].I.S.Q.L.[CC1(C(=O)C[C@H](N[*:1])C(=O)O)CO1]}$$$$V2.0)
[1]
  Activity: Active

## CC[C@H](C)[C@H](NC(C)=O)C(=O)N[C@@H](CO)C(=O)N[C@@H](CCC(N)=O)C(=O)N[C@@H](CC(C)C)C(=O)N[C@@H](C/C=C/C(C)=O)C(=O)O (HELM PEPTIDE1{[ac].I.S.Q.L.[CC(=O)/C=C/C[C@H](N[*:1])C(=O)O]}$$$$V2.0)
[1]
  Activity: Active
[2]
  IC50: 63.4 µM

## CC[C@H](C)[C@H](NC(C)=O)C(=O)N[C@@H](CO)C(=O)N[C@@H](CCC(N)=O)C(=O)N[C@@H](CC(C)C)C(=O)N[C@@H](C/C=C/S(C)(=O)=O)C(=O)O (HELM PEPTIDE1{[ac].I.S.Q.L.[CS(=O)(=O)/C=C/C[C@H](N[*:1])C(=O)O]}$$$$V2.0)
[1]
  Activity: Active
[2]
  IC50: > 100 µM

## CC[C@H](C)[C@H](NC(C)=O)C(=O)N[C@@H](CO)C(=O)N[C@@H](CCC(N)=O)C(=O)N[C@@H](CC(C)C)C(=O)N[C@H](/C=C/S(C)(=O)=O)CC(=O)O (HELM PEPTIDE1{[ac].I.S.Q.L.[CS(=O)(=O)/C=C/[C@H](CC(=O)O)N[*:1]]}$$$$V2.0)
[1]
  Activity: Active

## CCCC[C@H](NC(=O)[C@H](CC(C)C)NC(=O)[C@H](CCC(N)=O)NC(=O)[C@H](CO)NC(=O)[C@@H](NC(C)=O)[C@@H](C)CC)C(=O)O (HELM PEPTIDE1{[ac].I.S.Q.L.[Nle]}$$$$V2.0)
[3]
  Activity: inactive

## CC[C@H](C)[C@H](NC(C)=O)C(=O)N[C@@H](CO)C(=O)N[C@@H](CCC(N)=O)C(=O)N[C@@H](CC(C)C)C(=O)NC1CB(O)OC1=O (some centres undefined) (HELM PEPTIDE1{[ac].I.S.Q.L.[O=C1OB(O)CC1N[*:1]]}$$$$V2.0)
[3]
  Activity: inactive

## CCCC[C@H](NC(=O)[C@H](CC(C)C)NC(=O)[C@H](CCC(N)=O)NC(C)=O)C(=O)O (HELM PEPTIDE1{[ac].Q.L.[Nle]}$$$$V2.0)
[3]
  Activity: inactive

From ChEMBL document CHEMBL1155299, “Design, syntheses, and evaluation of Taspase1 inhibitors” (Bioorg Med Chem Lett, 2009)
